Measurements as given in ChEMBL document CHEMBL1156405, “A new biologically active malyngamide from a New Zealand collection of the sea hare Bursatella leachii” (J Nat Prod, 2002).
pIC50: −log10 of the molar value. The source made the active and inactive calls. The calls are words filed in the database; no cut-off is given here.

Tests used:
[1] = system: Trichophyton mentagrophytes; assay: Antimicrobial activity against Trichophyton mentagrophytes at 120 ug/disk; assay type: functional
Method in brief: (§1)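 Disk diffusion assay with 120 µg loaded per disk. The read-out was the excess radius of the zone around the disk, in mm.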

[2] = system: P388; assay: Cytotoxicity against mouse P388 cells; assay type: functional, cell-based
[3] = Cytotoxicity against BSC1 cells assessed as radius zone size at 120 ug/disk; assay type: cell-based; conditions: chlorocebus aethiops, bsc-1; method in brief: as §1
[4] = system: Bacillus subtilis; assay: Antimicrobial activity against Bacillus subtilis at 120 ug/disk; assay type: functional; method in brief: as §1
[5] = system: Candida albicans; assay: Antimicrobial activity against Candida albicans at 120 ug/disk; assay type: functional, organism-based
[6] = system: HL-60; assay: Antiproliferative activity against human HL60 cells after 2 days; assay type: functional, cell-based; conditions: HL-60, 48 h
[7] = system: Mycobacterium tuberculosis; assay: Antimicrobial activity against Mycobacterium tuberculosis at 6.25 ug/mL; assay type: functional
[8] = system: Escherichia coli; assay: Antimicrobial activity against Escherichia coli at 120 ug/disk; assay type: functional, organism-based

Compound | zone of inhibition at 120 µg/disc ([1]; read-out: IZ) [mm] | pIC50 [2] | Activity [3] [mm] | zone of inhibition at 120 µg/disc ([4]; read-out: IZ) [mm] | Activity [5] | pIC50 [6] | Activity [1] | inhibition at 6.25 µg/mL [7] [%] | Activity [8] | Activity [4]
CCCCC[C@@H](C/C=C/CCC(=O)O)OC | 3 | < 4.00 | > 4.5 | 2 |  |  |  |  |  | 
CCCCC[C@@H](C/C=C/CCC(=O)NC/C(=C/Cl)[C@H]1C(=O)C(C)(C)C(=O)[C@@H](C)[C@@]1(C)O)OC [MALYNGAMIDE S] |  | 4.54 | > 4.5 |  | inactive | 5.22 | inactive | 0 | inactive | inactive
